Reference: ChEMBL document CHEMBL1153551, “Resveratrol modulates phagocytosis of bacteria through an NF-kappaB-dependent gene program” (Antimicrob Agents Chemother, 2008)
The source made the active and inactive calls.

Columns and labels:
THP-1 [1] = test: Inhibition of phagocytosis of FITC-conjugated Escherichia coli K12 in human THP1 cells assessed as reduction in ratio of number of bacterial cells to phagocytes using trypan blue staining by flow cytometry; assay type: functional, cell-based
In short: (§1)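 THP-1 or RAW264.7 cells received resveratrol for 1 h serum-free, then a range of doses of heat-killed FITC-E. coli or FITC-S. aureus. Trypan blue (0.2%) quenched bound bacteria and 1% paraformaldehyde fixed the cells. Flow cytometry MFI of internalized bacteria was plotted against bacterial dose; triplicates.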

RAW264.7 [2] = test: Inhibition of phagocytosis of FITC-conjugated Escherichia coli K12 in mouse RAW264.7 cells using trypan blue staining after 80 mins by flow cytometry; assay type: functional, cell-based
In short: (§2)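 Serum-free THP-1 or RAW264.7 cells were treated 1 h with resveratrol, then incubated 0, 20, 40, 60 or 80 min with heat-killed FITC-E. coli at 1:100 cell:bacterium. Outer fluorescence was quenched with 0.2% trypan blue and cells fixed in 1% paraformaldehyde. Internalized fluorescence was read as flow cytometry MFI; mean and SD of triplicates.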

RAW264.7 [3] = test: Inhibition of phagocytosis of FITC-conjugated Staphylococcus aureus 209P in mouse RAW264.7 cells using trypan blue staining after 60 mins by flow cytometry; assay type: functional, cell-based
THP-1 [4] = test: Inhibition of phagocytosis of FITC-conjugated Escherichia coli K12 in human THP1 cells using trypan blue staining after 80 mins by flow cytometry; assay type: functional, cell-based; in short: as §2
THP-1 [5] = test: Inhibition of phagocytosis of FITC-conjugated Staphylococcus aureus 209P in human THP1 cells using trypan blue staining after 40 mins by flow cytometry; assay type: functional, cell-based
THP-1 [6] = test: Inhibition of phagocytosis of FITC-conjugated Staphylococcus aureus 209P in human THP1 cells using trypan blue staining after 60 mins by flow cytometry; assay type: functional, cell-based
THP-1 [7] = test: Inhibition of phagocytosis of FITC-conjugated Staphylococcus aureus 209P in human THP1 cells using trypan blue staining after 20 mins by flow cytometry; assay type: functional, cell-based
HEK293 [8] = test: Inhibition of heat killed Staphylococcus aureus 209P-induced NF-kappaB activation in HEK293 cells expressing TLR2 pretreated for 1 hr before 6 hrs heat killed bacterial stimulation by luciferase reporter gene assay; assay type: cell-based; settings: Homo sapiens
In short: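 293/TLR2 cells (1 × 10⁵/well) were transfected with 50 ng pNF-κB-Luc, 5 ng pRL-TK and 445 ng pcDNA3. After 24 h they were pretreated 1 h with resveratrol, then stimulated 6 h serum-free with FSL-1 (1, 10, 100 nM) or heat-killed E. coli or S. aureus (1:1, 1:10, 1:100). Dual luciferase readout, triplicates.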

THP-1 [9] = test: Inhibition of phagocytosis of FITC-conjugated Escherichia coli K12 in human THP1 cells using trypan blue staining after 60 mins by flow cytometry; assay type: functional, cell-based; in short: as §2
RAW264.7 [10] = test: Inhibition of FSL-1-induced increase in phagocytosis of FITC-conjugated Escherichia coli K12 in mouse RAW264.7 cells using trypan blue staining after 20 mins by flow cytometry; assay type: functional, cell-based
In short: (§3)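 THP-1 or RAW264.7 cells (1 × 10⁶/ml) were pretreated 24 h with FSL-1 (0, 1, 10, 100 nM), washed, then given resveratrol (10, 50, 100 μM) for 1 h serum-free. Heat-killed FITC-E. coli (1:10) or FITC-S. aureus (1:100) followed. Surface fluorescence was quenched with 0.2% trypan blue and cells fixed in 1% paraformaldehyde. Flow cytometry mean fluorescence intensity, triplicates.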

THP-1 [11] = test: Inhibition of FSL1-induced upregulation of dectin-1 mRNA expression in human THP1 cells at 100 uM after 1 hr by RT-PCR; assay type: functional, cell-based
In short: (§4)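 Serum-free THP-1 cells primed 24 h with 100 nM FSL-1 were given 100 μM resveratrol or 0.1% DMSO for 1 h. Total RNA from 5 × 10⁶ cells was reverse-transcribed with oligo(dT) and PCR-amplified for MSR1, CD36, DC-SIGN and Dectin-1 (30 cycles) with β-actin as reference (25 cycles). Products were resolved on 3% agarose with ethidium bromide.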

RAW264.7 [12] = test: Inhibition of phagocytosis of FITC-conjugated Escherichia coli K12 in mouse RAW264.7 cells assessed as reduction in ratio of number of bacterial cells to phagocytes using trypan blue staining by flow cytometry; assay type: functional, cell-based; in short: as §1
RAW264.7 [13] = test: Inhibition of heat killed Escherichia coli K12-induced TNF alpha production in mouse RAW264.7 cells at 1 to 100 uM after 6 hrs by ELISA; assay type: functional, cell-based
In short: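 THP-1 or RAW264.7 cells (1 × 10⁶/well, 16 h) were washed and pretreated 1 h with resveratrol. Serum-free stimulation with heat-killed E. coli or S. aureus at 1:100 followed for 0, 2, 4 or 6 h. TNF-α in supernatants (400 × g spin) was measured by ELISA: human kit for THP-1, mouse kit for RAW264.7. Triplicates.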

RAW264.7 [14] = test: Inhibition of phagocytosis of FITC-conjugated Staphylococcus aureus 209P in mouse RAW264.7 cells using trypan blue staining after 20 mins by flow cytometry; assay type: functional, cell-based
THP-1 [15] = test: Inhibition of FSL-1-induced increase in phagocytosis of FITC-conjugated Escherichia coli K12 in human THP1 cells assessed as reduction in number of phagocytosing bacteria to total number of cells after 1 hr by CLSM; assay type: functional, cell-based
In short: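 THP-1 cells (1 × 10⁶/ml) were held 24 h with or without 100 nM FSL-1, washed, then given 100 μM resveratrol or 0.1% DMSO for 1 h. Heat-killed FITC-E. coli (1:100) was added for 1 h, cells were stained with concanavalin A, fixed in 3% paraformaldehyde and imaged by confocal microscopy. Readouts: particles per cell among 3,500 cells; % cells with bacteria per field (>100 cells), 25 fields.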

HEK293 [16] = test: Inhibition of DC-SIGN expression in HEK293 cells expressing DC-SIGN at 100 uM by Western blot analysis; assay type: functional, cell-based; settings: Homo sapiens
In short: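 293/DC-SIGN cells (1 × 10⁷ per 10-cm dish, DMEM complete medium, 16 h) were washed and exposed to 100 μM resveratrol for 0, 30, 60, 90 or 120 min. Lysates in SDS sample buffer with protease inhibitors were boiled and run on 10% SDS-PAGE, then blotted to nitrocellulose. Probes were anti-DC-SIGN or anti-β-actin mAb (4°C overnight), then HRP anti-mouse IgG.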

THP-1 [17] = test: Inhibition of phagocytosis of FITC-conjugated Escherichia coli K12 in human THP1 cells using trypan blue staining after 40 mins by flow cytometry; assay type: functional, cell-based; in short: as §2
HEK293 [18] = test: Inhibition of heat killed Escherichia coli K12-induced nuclear translocation of p65 element of NF-kappaB in HEK293 cells expressing TLR2 at 100 uM pretreated for 1 hr before 6 hrs heat killed bacterial stimulation by immunostaining method; assay type: cell-based; settings: Homo sapiens
In short: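 293/TLR2 cells on poly-L-lysine coverslips were given 100 μM resveratrol or 0.1% DMSO for 1 h, then heat-killed E. coli or S. aureus (1:100) for 6 h. Cells were fixed in methanol at −20°C for 5 min and stained with rabbit anti-p65 pAb (1 μg/ml, 45 min RT), then Alexa 594 anti-rabbit IgG. Nuclear p65 was viewed by confocal microscopy.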

THP-1 [19] = test: Inhibition of FSL1-induced upregulation of CD36 mRNA expression in human THP1 cells at 100 uM after 1 hr by RT-PCR; assay type: functional, cell-based; in short: as §4
RAW264.7 [20] = test: Inhibition of phagocytosis of FITC-conjugated Staphylococcus aureus 209P in mouse RAW264.7 cells using trypan blue staining after 80 mins by flow cytometry; assay type: functional, cell-based
RAW264.7 [21] = test: Inhibition of FSL-1-induced increase in phagocytosis of FITC-conjugated Staphylococcus aureus 209P in mouse RAW264.7 cells using trypan blue staining after 20 mins by flow cytometry; assay type: functional, cell-based; in short: as §3

Measured: Activity

Oc1ccc(/C=C/c2cc(O)cc(O)c2)cc1
active: THP-1 [1] | RAW264.7 [2] Dose-dependent effect | RAW264.7 [3] Dose-dependent effect | THP-1 [4] Dose-dependent effect | THP-1 [5] Dose-dependent effect | THP-1 [6] Dose-dependent effect | THP-1 [7] Dose-dependent effect | HEK293 [8] | THP-1 [9] Dose-dependent effect | RAW264.7 [10] Dose-dependent effect | THP-1 [11] | RAW264.7 [12] | RAW264.7 [13] | RAW264.7 [14] Dose-dependent effect | THP-1 [15] | HEK293 [16] | THP-1 [17] Dose-dependent effect | HEK293 [18] | THP-1 [19] | RAW264.7 [20] Dose-dependent effect | RAW264.7 [21] Dose-dependent effect
